High-throughput results as filed in PubChem BioAssay.
Compounds with a hit are over-represented: about 4.6% of the library has one in this group of screens.
GPR7 antag – antagonists of human GPR7 (neuropeptides B/W receptor 1); P48145; GPR7-expressing cells, fluorescence antagonist assay; inhibition, % at 4.4 µM; 290,000 tested, 1.1% active; AID 1861; in the data active means inhibition above about 16%, passing the limit was not always enough;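 further: cells stimulated with the agonist NPW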
OX1R antag-1 – blocks the human orexin 1 receptor. O43613. CHO/OX1R cells, Fluo-8 calcium fluorescence, orexin A. inhibition, % at 5 µM. 330,000 tested, 0.43% active;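 active means inhibition above its plate's threshold, mean inhibition of all tested compounds on the plate plus 3 SD, cut at about 37% in these data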
Target sequence (O43613 whole entry, looked up): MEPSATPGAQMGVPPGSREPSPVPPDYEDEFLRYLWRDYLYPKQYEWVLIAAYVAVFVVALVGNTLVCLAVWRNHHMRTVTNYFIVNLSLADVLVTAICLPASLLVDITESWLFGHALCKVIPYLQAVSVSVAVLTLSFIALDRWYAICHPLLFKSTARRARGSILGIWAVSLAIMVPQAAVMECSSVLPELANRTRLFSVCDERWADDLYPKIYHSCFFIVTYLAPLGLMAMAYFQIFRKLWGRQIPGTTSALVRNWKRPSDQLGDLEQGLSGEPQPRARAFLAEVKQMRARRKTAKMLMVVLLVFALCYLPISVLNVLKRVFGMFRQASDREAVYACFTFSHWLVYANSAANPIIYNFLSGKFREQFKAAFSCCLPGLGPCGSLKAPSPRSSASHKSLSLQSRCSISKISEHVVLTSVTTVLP
TAAR1 ag – human TAAR1 agonism; CHO RD-HGA16 TAAR1, Fluo-8 calcium fluorescence; vehicle wells 0%, saturating PEA agonist 100%; activation, % at 3 µM; AID 624467; 360,000 tested, 0.99% active; Q96RJ0;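 active means activation above the mean activation of all test compounds in the run plus 3 SD, cut at about 38% in these data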
Target sequence (Q96RJ0 whole entry, looked up): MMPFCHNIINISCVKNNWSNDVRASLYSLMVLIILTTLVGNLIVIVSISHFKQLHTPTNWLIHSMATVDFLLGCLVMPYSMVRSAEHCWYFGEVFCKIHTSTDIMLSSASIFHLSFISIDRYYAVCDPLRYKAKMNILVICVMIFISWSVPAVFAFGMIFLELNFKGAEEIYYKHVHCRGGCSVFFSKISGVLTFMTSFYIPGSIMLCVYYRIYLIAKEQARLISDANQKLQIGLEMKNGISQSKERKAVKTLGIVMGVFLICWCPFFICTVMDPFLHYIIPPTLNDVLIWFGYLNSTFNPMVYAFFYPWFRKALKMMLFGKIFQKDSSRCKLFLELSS
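Test system: RD-HGA16 (CHO) cells co-expressing Gα16 and hTAAR1 / Benchmarks: DMSO vehicle as 0%, PEA at EC100 as 100% / Repeats: no replicates (n 1) / Measure: % activation from peak over basal fluorescence ratio, DMSO-to-PEA scaled / Timing: 17-24 h plating, Fluo-8 75 min 37 °C, 30 min RT / Technique: kinetic Fluo-8 calcium fluorescence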
CHO parental Ca – counter-screen for OX1R antagonists: effect in parental CHO cells. 330,000 tested, 0.63% active. inhibition, % at 5.6 µM. parental CHO-K1, ATP-induced calcium, Fluo-8 fluorescence;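 active means inhibition above that plate's mean sample inhibition plus 3 SD, cut at about 26% in these data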
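Assay system: parental CHO cells; Read-out basis: percent inhibition of ATP-evoked calcium rise, normalized to controls; Benchmarks: ATP and no-ATP DMSO wells; Compound dosing: single nominal dose of 5.6 µM per compound; Signal: Fluo-8 calcium dye fluorescence; Also added: ATP as calcium-mobilizing challenge; Repeats: singlicate.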
OX1R antag-2 – antagonists of human orexin 1 receptor (OX1R); O43613; OX1R-expressing cells, FRET antagonist read-out; inhibition, % at 6.6 µM; 330,000 tested, 1.8% active; in the data active means inhibition mostly above about 38%, no sharp cut-off; inactive means mostly below about 40%
TAAR1 antag – antagonists of human TAAR1. CHO RD-HGA16 TAAR1, Fluo-8 calcium fluorescence, antagonist. 360,000 tested, 1.5% active. inhibition, % at 3 µM. AID 624466;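 active means inhibition above a per-plate cutoff, the mean inhibition of test compounds on that plate plus 3 SD, cut at about 49% in these data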
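Material: CHO RD-HGA16 cells bearing hTAAR1; compound dosing: one-point dosing, 3 µM nominal final; schedule: dye loading 75 min at 37 °C, then 30 min room temperature; measured by: calcium fluorescence with Fluo-8; control set: vehicle and agonist controls; replication: n of 1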
TAAR1 ag confirm – human TAAR1 agonism, confirmed. shares compounds with TAAR1 ag. CHO RD-HGA16 TAAR1, Fluo-8 calcium fluorescence; scaled: DMSO 0%, maximal phenethylamine 100%. activation, % at 3 µM. 2,400 tested, 82% active;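 active means activation above a cutoff set at the run's mean compound activation plus 3 SD, cut at about 39% in these data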
Ga16 ag counter – counter-screen for TAAR1 agonists: nonselective agonists in parental cells. shares compounds with TAAR1 ag. CHO-Ga16 parental, Fluo-8 calcium fluorescence; normalized to maximal ATP response, DMSO zero. activation, % at 3 µM. 2,400 tested, 50% active;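 active means activation above the run cutoff, the mean activation over all tested wells plus 3 SD, cut at about 12% in these data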
TAAR1 desens – human TAAR1 agonist that also desensitizes the receptor; shares compounds with TAAR1 ag; inhibition, % at 3 µM; CHO RD-HGA16 hTAAR1, Fluo-8 calcium, beta-PEA response inhibition; 2,400 tested, 46% active;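 active means inhibition above the run cutoff, the mean inhibition of all test compounds plus 3 SD, cut at about 49% in these data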;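 further: beta-PEA stimulus applied at its EC80; loss of beta-PEA calcium signal after compound pretreatment read as receptor desensitization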
Ga16 antag count – nonselective Ga16 antagonism, counter-screen | inhibition, % at 3 µM | shares compounds with TAAR1 ag | AID 651952 | 2,400 tested, 39% active | CHO-Ga16 ATP-induced calcium, Fluo-8 fluorescence;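 active means inhibition above the plate's mean compound inhibition plus 3 SD, computed per plate, cut at about 22% in these data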
Numbers stand for hits.

How did COC(=O)C1=C(C)N(Cc2ccc(C(F)(F)F)cc2)C(=NCc2ccccc2)NC1c1cccc(F)c1 (stereo not given) do in these assays?
TAAR1 ag: 40; TAAR1 antag: 66; TAAR1 ag confirm: inactive; Ga16 ag counter: 18; TAAR1 desens: inactive; Ga16 antag count: 39

Results for CN1CCN(C2=Cc3ccc(Cl)cc3Sc3ccc(F)cc32)CC1 ?
GPR7 antag: inactive; OX1R antag-1: inactive; TAAR1 ag: 49; CHO parental Ca: inactive; OX1R antag-2: inactive; TAAR1 antag: inactive; TAAR1 ag confirm: 57; Ga16 ag counter: 41; TAAR1 desens: 57; Ga16 antag count: 44

Results for CN(C)C=Nc1c(Br)cc(Br)c2nonc12 ?
GPR7 antag: inactive; OX1R antag-1: 58; TAAR1 ag: 87; CHO parental Ca: 64; OX1R antag-2: inactive; TAAR1 antag: 78; TAAR1 ag confirm: 48; Ga16 ag counter: 73; TAAR1 desens: 56; Ga16 antag count: 66

How did COc1ccc(/C=C(\NC(=O)c2ccc(OC)c(OC)c2)C(=O)N2CCN(C)CC2)cc1 do in these assays?
GPR7 antag: inactive; OX1R antag-1: inactive; TAAR1 ag: inactive; CHO parental Ca: inactive; OX1R antag-2: inactive; TAAR1 antag: inactive

Results for COc1cccc(-c2c(C(=O)N/N=C/c3ccco3)nnn2-c2nonc2N)c1 ?
GPR7 antag: inactive; OX1R antag-1: inactive; TAAR1 ag: 78; CHO parental Ca: inactive; OX1R antag-2: inactive; TAAR1 antag: inactive; TAAR1 ag confirm: 97; Ga16 ag counter: 52; TAAR1 desens: inactive; Ga16 antag count: inactive

What do the screens show for `CC(C)[C@@H](C(=O)OCC(=O)Nc1ccc2c(c1)OCO2)N1C(=O)c2ccccc2C1=O`?
GPR7 antag: inactive; OX1R antag-1: inactive; TAAR1 ag: inactive; CHO parental Ca: inactive; OX1R antag-2: inactive; TAAR1 antag: inactive

Results for COc1ccccc1CN1C(=O)c2ccccc2C1C(=O)NC1CCC(C)CC1 (stereo not given) ?
GPR7 antag: inactive; OX1R antag-1: inactive; TAAR1 ag: inactive; CHO parental Ca: inactive; OX1R antag-2: inactive; TAAR1 antag: inactive

What do the screens show for `COC(=O)C1=C(C)N(Cc2cccc(C(F)(F)F)c2)C(=NCC2CC2)NC1c1cccc(F)c1` (stereo not given)?
TAAR1 ag: 131; TAAR1 antag: 97; TAAR1 ag confirm: 104; Ga16 ag counter: 70; TAAR1 desens: 92; Ga16 antag count: 81

How did CCCCC(CC)CNC(=O)C1C2C=CC(C2)C1C(=O)O (stereo not given) do in these assays?
GPR7 antag: inactive; OX1R antag-1: inactive; TAAR1 ag: 78; CHO parental Ca: inactive; OX1R antag-2: inactive; TAAR1 antag: 49; TAAR1 ag confirm: 90; Ga16 ag counter: inactive; TAAR1 desens: 51; Ga16 antag count: inactive

What do the screens show for `O=C(CN1C(=O)NC2(CCCC2)C1=O)OCc1cccc(Br)c1`?
OX1R antag-1: inactive; TAAR1 ag: inactive; CHO parental Ca: inactive; OX1R antag-2: inactive; TAAR1 antag: inactive

What do the screens show for `Nc1nonc1-n1nnc(C(=O)N/N=C/c2ccoc2)c1-c1ccccc1`?
GPR7 antag: inactive; OX1R antag-1: inactive; TAAR1 ag: 85; CHO parental Ca: inactive; OX1R antag-2: inactive; TAAR1 antag: inactive; TAAR1 ag confirm: 53; Ga16 ag counter: 46; TAAR1 desens: inactive; Ga16 antag count: inactive

What do the screens show for `COc1ccc(NC(=O)CC(C)c2ccccc2)cc1S(=O)(=O)N1CCOCC1` (stereo not given)?
OX1R antag-1: inactive; TAAR1 ag: inactive; CHO parental Ca: inactive; OX1R antag-2: inactive; TAAR1 antag: inactive

Results for CC(Oc1ccc(C(=O)c2ccccc2)cc1)C(=O)Nc1ccc(S(N)(=O)=O)cc1 (stereo not given) ?
GPR7 antag: inactive; OX1R antag-1: inactive; TAAR1 ag: 74; CHO parental Ca: inactive; OX1R antag-2: inactive; TAAR1 antag: inactive; TAAR1 ag confirm: 61; Ga16 ag counter: 31; TAAR1 desens: inactive; Ga16 antag count: 36

How did O=C(O)C1C2C=CC(C2)C1C(=O)NCCCc1ccccc1 (stereo not given) do in these assays?
GPR7 antag: inactive; OX1R antag-1: inactive; TAAR1 ag: 76; CHO parental Ca: inactive; OX1R antag-2: inactive; TAAR1 antag: inactive; TAAR1 ag confirm: 80; Ga16 ag counter: inactive; TAAR1 desens: inactive; Ga16 antag count: inactive

What do the screens show for `COc1cccc(O)c1CN1CCC(C(=O)Nc2ccc(-c3cccc(C)c3)cc2)CC1`?
GPR7 antag: inactive; OX1R antag-1: inactive; TAAR1 ag: 53; CHO parental Ca: inactive; OX1R antag-2: inactive; TAAR1 antag: inactive; TAAR1 ag confirm: inactive; Ga16 ag counter: 18; TAAR1 desens: inactive; Ga16 antag count: 37

What do the screens show for `COc1cccc(NC(=O)Cn2nnc(C(=O)Nc3ccccc3)c2N)c1`?
GPR7 antag: inactive; OX1R antag-1: inactive; TAAR1 ag: inactive; CHO parental Ca: inactive; OX1R antag-2: inactive; TAAR1 antag: inactive

How did CC1=C(C(=O)N2CCOCC2)CC(CC(=O)NC2CC2)C(=O)N1CCC1=CCCCC1 (stereo not given) do in these assays?
TAAR1 ag: inactive; TAAR1 antag: inactive

Results for Cc1cccc(NC(=O)N2CCc3ccccc3C2)c1C ?
GPR7 antag: inactive; TAAR1 ag: 80; TAAR1 antag: 52; TAAR1 ag confirm: 80; Ga16 ag counter: inactive; TAAR1 desens: inactive; Ga16 antag count: inactive

How did O=C(COC(=O)/C=C/c1ccc(Cl)cc1)Nc1ccccc1 do in these assays?
GPR7 antag: inactive; OX1R antag-1: inactive; TAAR1 ag: 62; CHO parental Ca: inactive; OX1R antag-2: inactive; TAAR1 antag: inactive; TAAR1 ag confirm: inactive; Ga16 ag counter: inactive; TAAR1 desens: inactive; Ga16 antag count: inactive

How did CCN(C(=O)COC(=O)Cc1ccc(F)cc1)c1c(N)n(Cc2ccccc2)c(=O)[nH]c1=O do in these assays?
OX1R antag-1: inactive; TAAR1 ag: inactive; CHO parental Ca: inactive; OX1R antag-2: inactive; TAAR1 antag: inactive

How did Cc1ccc(S(=O)(=O)N2CCN(CC(=O)NCC3(N4CCOCC4)CCCCC3)CC2)cc1 do in these assays?
TAAR1 ag: inactive; TAAR1 antag: inactive
